Measurements from ChEMBL document CHEMBL1914310, “Microbial transformations of diosgenin by the white-rot basidiomycete Coriolus versicolor” (2011).
Active and inactive are the calls of the source. No cut-off for these calls is given here.

Assays:
HEK293 = test: Inhibition of human NF-kappaB in HEK cells by luciferase reporter gene assay; assay type: cell-based
In short: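 HEK293 cells with a chromosomally integrated luciferase reporter under an NF-κB response element. Pathway activation induced by human tumor necrosis factor. After incubation, treated cells were lysed in reporter lysis buffer. Luciferase light output was read on a luminometer.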

[1] = Cytotoxicity against human U87 cells assessed as growth inhibition at 100 uM after 48 hrs by XTT assay; assay type: functional, U-87MG ATCC; conditions: U-87 MG, read-out: GI
In short: (§1)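 U87 glioma cells kept in ATCC-recommended medium with 10% FBS at 37 °C, 5% CO2. Seeded at 1000 cells/well, exposed to compounds for 48 h. XTT added, then plates held another 4 h at 37 °C. Viability read colorimetrically per the kit protocol; inhibition taken at 100 μM.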

U-87MG ATCC = test: Cytotoxicity against human U87 cells after 48 hrs by XTT assay; assay type: functional, cell-based; in short: as §1

Compound | inhibition (HEK293) | inhibition of growth at 100 µM [1] [%] | Activity (U-87MG ATCC)
C[C@@H]1CC[C@@]2(OC1)O[C@H]1C[C@H]3[C@@H]4[C@@H](O)C=C5C[C@@H](O)CC[C@]5(C)[C@H]4CC[C@]3(C)[C@H]1[C@@H]2CO | inactive | 28.2 | inactive
C[C@@H]1CC[C@@]2(OC1)O[C@H]1C[C@H]3[C@@H]4CC[C@H]5C[C@@H](O)CC[C@]5(C)[C@H]4CC[C@]3(C)[C@H]1[C@@H]2C | inactive |  | 
CC(=O)O[C@H]1CC[C@@]2(C)C(=CC[C@H]3[C@@H]4C[C@@H]5O[C@]6(CC[C@@H](C)CO6)[C@@H](C)[C@@H]5[C@@]4(C)CC[C@@H]32)C1 | inactive |  | inactive
C[C@@H]1CC[C@@]2(OC1)O[C@H]1C[C@H]3[C@@H]4CCC5=CC(=O)CC[C@]5(C)[C@H]4CC[C@]3(C)[C@H]1[C@@H]2C | inactive |  | inactive
C[C@@H]1CC[C@@]2(OC1)O[C@H]1C[C@H]3[C@@H]4[C@H](O)C=C5C[C@@H](O)CC[C@]5(C)[C@H]4C[C@@H](O)[C@]3(C)[C@H]1[C@@H]2CO | inactive |  | 
C[C@@H]1CC[C@@]2(OC1)O[C@H]1[C@H](O)[C@H]3[C@@H]4[C@H](O)C=C5C[C@@H](O)CC[C@]5(C)[C@H]4CC[C@]3(C)[C@H]1[C@@H]2CO | inactive |  | inactive
C[C@@H]1CC[C@@]2(OC1)O[C@H]1C[C@H]3[C@@H]4[C@@H](O)C=C5C[C@@H](O)CC[C@]5(C)[C@H]4C[C@@H](O)[C@]3(C)[C@H]1[C@@H]2CO | inactive |  | inactive
C[C@@H]1CC[C@@]2(OC1)O[C@H]1C[C@H]3[C@@H]4CC=C5C[C@@H](O)CC[C@]5(C)[C@H]4CC[C@]3(C)[C@H]1[C@@H]2C | inactive |  | 
C[C@@H]1CC[C@@]2(OC1)O[C@H]1C[C@H]3[C@@H]4[C@@H](O)C=C5C[C@@H](O)CC[C@]5(C)[C@H]4C[C@@H](O)[C@]3(C)[C@H]1[C@@H]2C | inactive |  | inactive
C[C@@H]1CC[C@@]2(OC1)O[C@H]1C[C@H]3[C@H]4[C@H]([C@H](O)C[C@]3(C)[C@H]1[C@@H]2CO)[C@@]1(C)CC[C@H](O)CC1=C[C@@H]4O | inactive |  | 
C[C@@H]1CC[C@@]2(OC1)O[C@H]1C[C@H]3[C@@H]4[C@@H](O)C=C5C[C@@H](O)CC[C@]5(C)[C@H]4CC[C@]3(C)[C@H]1[C@@H]2C | inactive |  | inactive
